Legend:
Assay type in all cases: functional
RPMI-8226 = experiment: Cytotoxicity against human RPMI8226 cells
Outline: (§1)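 Tested in a 60-cell-line human tumor panel screen; the read-out is growth inhibition, reported as GI50 for each cell line.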

Malme-3M = experiment: Cytotoxicity against human MALME-3M cells; outline: as §1
[1] = Cytotoxicity against human HCT15 cells; conditions: for GI50: HCT-15; for CC50: HCT-15, read-out: pLC50 (the source's name) (converted); for TGI: HCT-15, read-out: pTGI (converted); outline: as §1
LOX IMVI = experiment: Cytotoxicity against human LOXIMVI cells; conditions: for CC50: read-out: pLC50 (the source's name) (converted); for TGI: read-out: pTGI (converted); outline: as §1
[2] = Cytotoxicity against human OVCAR4 cells; conditions: for GI50: OVCAR-4; for CC50: OVCAR-4, read-out: pLC50 (the source's name) (converted); for TGI: OVCAR-4, read-out: pTGI (converted); outline: as §1
A549 = experiment: Cytotoxicity against human A549 cells; conditions: for CC50: read-out: pLC50 (the source's name) (converted); for TGI: read-out: pTGI (converted); outline: as §1
NCI-H522 = experiment: Cytotoxicity against human NCI-H522 cells; outline: as §1
CAKI-1 = experiment: Cytotoxicity against human Caki1 cells; conditions: for TGI: read-out: pTGI (converted); outline: as §1
HOP-62 = experiment: Cytotoxicity against human HOP62 cells; conditions: for CC50: read-out: pLC50 (the source's name) (converted); outline: as §1
IGROV-1 = experiment: Cytotoxicity against human IGROV1 cells; conditions: for CC50: read-out: pLC50 (the source's name) (converted); for TGI: read-out: pTGI (converted); outline: as §1
HCT-116 = experiment: Cytotoxicity against human HCT116 cells; conditions: for CC50: read-out: pLC50 (the source's name) (converted); for TGI: read-out: pTGI (converted); outline: as §1
TK-10 = experiment: Cytotoxicity against human TK10 cells; conditions: for TGI: read-out: pTGI (converted)
Outline: (§2)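 Cell line run as part of the 60-cell-line screening panel; growth inhibition was reported as a GI50 for each line.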

COLO 205 = experiment: Cytotoxicity against human COLO205 cells; conditions: for CC50: read-out: pLC50 (the source's name) (converted); for TGI: read-out: pTGI (converted); outline: as §1
HOP-92 = experiment: Cytotoxicity against human HOP92 cells; conditions: for CC50: read-out: pLC50 (the source's name) (converted); for TGI: read-out: pTGI (converted); outline: as §1
SK-MEL-28 = experiment: Cytotoxicity against human SK-MEL-28 cells; outline: as §1
SW-620 = experiment: Cytotoxicity against human SW620 cells; outline: as §2
[3] = Cytotoxicity against human Hs578T cells; conditions: Hs-578T; outline: as §1
[4] = read-out: pLC50 (the source's name) (converted)

For `COc1cc(/C=C/c2cc(O)c3c(C/C=C(\C)CCC=C(C)C)c[nH]c3c2)cc2c1O[C@]1(C)CC[C@@H](O)C(C)(C)[C@H]1C2`, which GI50 (RPMI-8226) is on record?
The GI50 was 0.158 µM.

And the CC50 (RPMI-8226; [4])?
Its CC50 is over 100 µM.

And the TGI (RPMI-8226; read-out: pTGI (converted))?
Its TGI is 1.66 µM.

What about the GI50 (Malme-3M) of the same compound?
The GI50 was 2.95 µM.

And the CC50 (Malme-3M; [4])?
Its CC50 is over 100 µM.

And the TGI (Malme-3M; read-out: pTGI (converted))?
Its TGI is 61.7 µM.

And the GI50 [1]?
Its GI50 is 0.741 µM.

And the CC50 [1]?
Its CC50 is 53.7 µM.

What about the TGI [1] of the same compound?
Its TGI is 6.76 µM.

And the GI50 (LOX IMVI)?
Its GI50 is 1.26 µM.

What about the CC50 (LOX IMVI) of the same compound?
The CC50 was 29.5 µM.

And the TGI (LOX IMVI)?
Its TGI is 4.79 µM.

What about the GI50 [2] of the same compound?
Its GI50 is 6.46 µM.

And the CC50 [2]?
The CC50 was over 100 µM.

What about the TGI [2] of the same compound?
Its TGI is over 100 µM.

And the GI50 (A549)?
The GI50 was 2.57 µM.

And the CC50 (A549)?
Its CC50 is over 100 µM.

And the TGI (A549)?
The TGI was over 100 µM.

What about the GI50 (NCI-H522) of the same compound?
Its GI50 is 2.63 µM.

What about the CC50 (NCI-H522; [4]) of the same compound?
The CC50 was over 100 µM.

And the TGI (NCI-H522; read-out: pTGI (converted))?
The TGI was 16.6 µM.

What about the GI50 (CAKI-1) of the same compound?
Its GI50 is 0.447 µM.

And the LC50 (CAKI-1)?
Its LC50 is 7.76 µM.

And the TGI (CAKI-1)?
The TGI was 1.82 µM.

What about the GI50 (HOP-62) of the same compound?
Its GI50 is 0.794 µM.

And the CC50 (HOP-62)?
The CC50 was 8.71 µM.

And the TGI (HOP-62; read-out: pTGI (converted))?
Its TGI is 2.75 µM.

What about the GI50 (IGROV-1) of the same compound?
Its GI50 is 1.62 µM.

What about the CC50 (IGROV-1) of the same compound?
The CC50 was over 100 µM.

And the TGI (IGROV-1)?
The TGI was over 100 µM.

What about the GI50 (HCT-116) of the same compound?
Its GI50 is 1.38 µM.

And the CC50 (HCT-116)?
The CC50 was over 100 µM.

And the TGI (HCT-116)?
Its TGI is 22.9 µM.

And the GI50 (TK-10)?
Its GI50 is 16.6 µM.

What about the LC50 (TK-10) of the same compound?
Its LC50 is over 100 µM.

What about the TGI (TK-10) of the same compound?
The TGI was over 100 µM.

And the GI50 (COLO 205)?
Its GI50 is 0.331 µM.

What about the CC50 (COLO 205) of the same compound?
Its CC50 is 6.31 µM.

And the TGI (COLO 205)?
The TGI was 1.02 µM.

And the GI50 (HOP-92)?
The GI50 was 0.724 µM.

And the CC50 (HOP-92)?
The CC50 was over 100 µM.

What about the TGI (HOP-92) of the same compound?
Its TGI is 8.71 µM.

With `COc1cc(/C=C/c2cc(O)c3c(CC=C(C)C)c[nH]c3c2)cc2c1O[C@]1(C)CC[C@@H](O)C(C)(C)[C@H]1C2` as the compound, how does the GI50 (SK-MEL-28) read?
The GI50 was 0.55 µM.

And the CC50 (SK-MEL-28; [4])?
Its CC50 is 50.1 µM.

And the TGI (SK-MEL-28; read-out: pTGI (converted))?
The TGI was 1.91 µM.

What about the GI50 (SW-620) of the same compound?
The GI50 was 0.447 µM.

And the CC50 (SW-620; [4])?
Its CC50 is 10.7 µM.

And the TGI (SW-620; read-out: pTGI (converted))?
The TGI was 1.74 µM.

And the GI50 [1]?
The GI50 was 0.17 µM.

And the CC50 [1]?
Its CC50 is 50.1 µM.

What about the TGI [1] of the same compound?
Its TGI is 1.55 µM.

And the GI50 (LOX IMVI)?
Its GI50 is 0.2 µM.

And the CC50 (LOX IMVI)?
Its CC50 is 50.1 µM.

What about the TGI (LOX IMVI) of the same compound?
The TGI was 1.17 µM.

What about the GI50 [2] of the same compound?
The GI50 was 5.25 µM.

And the CC50 [2]?
Its CC50 is 50.1 µM.

And the TGI [2]?
Its TGI is 50.1 µM.

What about the GI50 (A549) of the same compound?
Its GI50 is 1.7 µM.

And the CC50 (A549)?
The CC50 was 50.1 µM.

And the TGI (A549)?
Its TGI is 50.1 µM.

What about the GI50 (CAKI-1) of the same compound?
The GI50 was 0.263 µM.

And the LC50 (CAKI-1)?
Its LC50 is 50.1 µM.

What about the TGI (CAKI-1) of the same compound?
The TGI was 50.1 µM.

What about the GI50 (HOP-62) of the same compound?
The GI50 was 0.234 µM.

And the CC50 (HOP-62)?
The CC50 was 50.1 µM.

What about the GI50 (IGROV-1) of the same compound?
The GI50 was 0.417 µM.

And the CC50 (IGROV-1)?
The CC50 was 50.1 µM.

What about the TGI (IGROV-1) of the same compound?
The TGI was 50.1 µM.

And the GI50 (HCT-116)?
The GI50 was 3.24 µM.

What about the CC50 (HCT-116) of the same compound?
The CC50 was 50.1 µM.

And the TGI (HCT-116)?
The TGI was 50.1 µM.

What about the GI50 (TK-10) of the same compound?
Its GI50 is 7.76 µM.

What about the LC50 (TK-10) of the same compound?
The LC50 was 50.1 µM.

And the TGI (TK-10)?
The TGI was 50.1 µM.

What about the GI50 (COLO 205) of the same compound?
Its GI50 is 0.302 µM.

What about the CC50 (COLO 205) of the same compound?
Its CC50 is 6.46 µM.

What about the TGI (COLO 205) of the same compound?
The TGI was 1.35 µM.

What about the GI50 (HOP-92) of the same compound?
Its GI50 is 0.589 µM.

And the CC50 (HOP-92)?
The CC50 was 50.1 µM.

What about the TGI (HOP-92) of the same compound?
Its TGI is 50.1 µM.

What about the GI50 [3] of the same compound?
The GI50 was 0.0708 µM.

And the LC50 [3]?
Its LC50 is 50.1 µM.

What about the TGI ([3]; read-out: pTGI (converted)) of the same compound?
The TGI was 1 µM.

Reference: ChEMBL document CHEMBL3232844, “Synthesis and structure activity relationships of schweinfurthin indoles” (2014)
